Screening results: PubChem, several laboratories
Sampled rows, rich in hits. Any-hit rate of the full collection: about 2.1%.
Hck-Nef inh: human Hck-Nef kinase inhibition | P08631 | inhibition, % at 20 µM | Recombinant Hck-YEEI plus Nef, Z-Lyte FRET kinase assay | 220,000 compounds, 0.68% hits;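 active = Hck-Nef kinase inhibition above about 50%, limit read from the data; inactive = inhibition below that limit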;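 note: 0% = DMSO with Hck plus Nef and 100% = Hck alone without Nef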
Target sequence (P08631 whole entry, looked up): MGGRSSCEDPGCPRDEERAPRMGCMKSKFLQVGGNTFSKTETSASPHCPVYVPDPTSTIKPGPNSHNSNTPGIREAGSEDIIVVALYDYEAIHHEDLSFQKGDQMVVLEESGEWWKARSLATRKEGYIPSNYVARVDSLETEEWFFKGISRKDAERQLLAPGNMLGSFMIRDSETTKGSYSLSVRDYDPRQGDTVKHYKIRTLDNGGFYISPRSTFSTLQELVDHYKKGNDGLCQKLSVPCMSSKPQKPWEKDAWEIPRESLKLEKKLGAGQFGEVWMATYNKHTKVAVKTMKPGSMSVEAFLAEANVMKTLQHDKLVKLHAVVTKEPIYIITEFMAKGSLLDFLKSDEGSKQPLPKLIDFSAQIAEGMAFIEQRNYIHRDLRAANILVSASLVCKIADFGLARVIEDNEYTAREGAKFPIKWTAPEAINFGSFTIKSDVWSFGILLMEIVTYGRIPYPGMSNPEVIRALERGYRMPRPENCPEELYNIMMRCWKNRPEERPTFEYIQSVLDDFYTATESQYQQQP
Runt-SMMHC FRET: blocks binding of human RUNX1 Runt domain to CBFb-SMMHC; Q01196+Q13951; Cerulean-Runt/Venus-CBFb-SMMHC FRET ratio 530/480, 1 h; inhibition, % at 20 µM; 220,000 compounds, 0.74% hits; AID 1434;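 active = mean inhibition across duplicate retests at 20 µM reaching about 50%, limit read from the data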;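 note: 0% = DMSO wells and 100% = wells with excess untagged CBFb-SMMHC; inhibitors lower the FRET ratio by blocking Runt binding to CBFb-SMMHC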
Runt-CBFb FRET: Runt domain-CBFb interaction inhibition; Cerulean-Runt/Venus-CBFb FRET ratio 530/480, 1 h; inhibition, % at 20 µM; 220,000 compounds, 0.46% hits; Q01196+Q13951;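 active = inhibition over about 50% at 20 µM in the single-dose screen, limit read from the data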;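 note: 0% = DMSO wells and 100% = excess unlabeled CBFb competitor control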
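Assay system: Cerulean-Runt domain fusion protein, energy donor; Signal: fluorescence energy transfer, 422 nm excitation, 530/480 nm emission; Timing: 1 h compound exposure, room temperature; Control set: unlabeled CBFb; Medium: Tris buffer pH 7.5 with salts and BSA; Compound: single test concentration of 20 µM, 1% DMSO final; Probe or stimulus: Venus-CBFb 100 nM.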
RanGTP-Imp inh: inhibitors of RanGTP-importin-beta interaction, primary screen, biochemical, FRET, CFP-Ran, YFP-importin-beta, homogeneous. cell-free CFP-Ran/YFP-importin-beta FRET ratio. inhibition, % (test concentration not listed). 300,000 compounds, 1.1% hits;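 active = more than half of the replicate wells show a fall in the fluorescence ratio signal beyond about 16%, limit read from the data, passing the limit was not always enough; inconclusive = exactly half of the replicate wells pass the set limit; inactive = fewer than half of replicates pass the limit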;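 note: 0% = DMSO wells and 100% = Ran loaded with GDP instead of GTP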
zVAD death inh: blocks zVAD induced death of L929 cells. L929 zVAD necroptosis rescue, ATP luminescence, 24 h; with zVAD 60 µM. 220,000 compounds, 0.38% hits. AID 1377. viability rescue, % at 10 µM;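 active = activation, scaled between plate controls, above about 75%, limit read from the data; inactive = activation under that limit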;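 note: 0% = zVAD with DMSO and 100% = DMSO alone without zVAD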
TNF death inh: inhibitors of TNF-alpha induced necroptosis in Jurkat FADD-/- cells; Jurkat FADD-/- TNF necroptosis rescue, ATP luminescence, 24 h; 0 = TNF only, 100 = no-TNF cells; 220,000 compounds, 0.068% hits; AID 463075; activation (protection from cell death), % at 10 µM;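 active = activation, meaning protection from cell death, of at least 50% relative to plate controls; inactive = activation below 50%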;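 note: necroptosis triggered by 40 ng/mL TNF-alpha added together with compound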
Runt-CBFb TRFRET: Runt-CBFb binding inhibition; shares compounds with Runt-CBFb FRET; TR-FRET RUNX1 Runt domain-CBFb binding; inhibition, % at 20 µM; 480 compounds, 20% hits; in the data active = inhibition above about 40%
Active calls of the source: *; ? = inconclusive; nt = no result shown.

SMILES	Hck-Nef inh	Runt-SMMHC FRET	Runt-CBFb FRET	RanGTP-Imp inh	zVAD death inh	TNF death inh	Runt-CBFb TRFRET
Cc1cc(NC(=O)COC(=O)C2COc3ccccc3O2)no1 (stereo unspecified)	0	16	5	0	0	-1	nt
N#CC1=C2SCCN2C(=O)C(C#N)C12CCCCC2 (stereo unspecified)	2	-3	56*	4	1	0	1
CCOC(=O)C1(Cc2ccc(OC)cc2)CCN(C(=O)c2cncs2)CC1	0	-5	54*	-2	0	1	34
O=C(c1ccccc1)c1cc2ccccc2oc1=O	nt	nt	nt	-1	nt	nt	nt
Cn1c(/C(C#N)=C/c2ccncc2)nc2ccccc21	13	11	15	nt	-3	-12	nt
CCCCc1cc(=O)oc2c(CN(C)C)c(O)c(Cl)cc12	117*	156*	75*	nt	1	1	-7
O=C1CC(c2ccco2)CC(O)=C1C=NCCO (stereo unspecified)	0	-5	81*	1	0	-11	21
Cc1cccn2c(=O)c3cc(C(=O)NCC4CCCO4)n(C)c3nc12 (stereo unspecified)	30	nt	nt	nt	1	-1	nt
Oc1ccc(C(=S)N2CCN(Cc3ccccc3)CC2)cc1	-17	20	53*	3	0	0	-6
CCNC(=S)N(Cc1cc2cc(C)ccc2[nH]c1=O)C1CCCC1	9	43	58*	-5	1	0	13
O=C(N/N=C\c1ccc(Cl)cc1)c1sccc1-n1cccc1	1	1	-2	4	6	0	nt
C=CCNC(=O)/C(C#N)=C/c1c(N(Cc2ccccc2)Cc2ccccc2)nc2ccccn2c1=O	3	71*	51*	4	-1	-2	-8
CN(C)c1cccc(C(=O)OCc2cc(=O)oc3cc(O)ccc23)c1	24	81*	85*	?	0	-2	52*
COC(=O)c1ccc(C(=O)OC)c(NC(=S)N2CCCCC2C)c1 (stereo unspecified)	7	87*	72*	?	nt	0	67*
CN(c1ccccc1)S(=O)(=O)c1cccc(C(=O)OCC(=O)NCc2ccc3c(c2)OCO3)c1	1	2	1	-1	0	1	nt
COCC(=O)Nc1ccc2c(c1)OCC(=O)N2Cc1ccc(C)cc1	nt	nt	nt	0	nt	nt	nt
NS(=O)(=O)c1cc(C(=O)OCC(=O)Nc2ccc(N3CCCCC3)cc2)ccc1Cl	-4	1	81*	3	-1	1	17
COc1ccccc1C1CCN(Cc2cccc3ccccc23)CC1	nt	nt	nt	-1	nt	nt	nt
CCCN1CCN(C2CCCCC2NS(=O)(=O)c2ccccc2)CC1 (stereo unspecified)	nt	nt	nt	3	nt	nt	nt
CCOC(=O)c1c(NC(=S)Nc2ccc(OCC)cc2)sc2c1CCN(C)C2	-55	52*	82*	19*	0	0	13
CC(=O)Oc1ccc2c(c1)O/C(=C\c1ccncc1)C2=O	-34	-134	-338	-203	0	2	nt
CC(CN1CCOCC1)OC(=O)c1ccccc1Cl (stereo unspecified)	nt	nt	nt	0	nt	nt	nt
Cc1sc2nc(CN3CCN(c4ccc(O)cc4)CC3)[nH]c(=O)c2c1C	-7	-4	54*	?	1	1	63*
C=CCn1c(SCC(=O)Nc2ccc(-c3nc4ccc(C)cc4s3)cc2)nnc1-c1ccncc1	9	10	0	3	1	1	nt
O=C(NNC1=C(C(=O)C(F)(F)F)CCC1)c1ccc(Cl)cc1	0	3	77*	-4	2	0	-32
SMILES	Hck-Nef inh	Runt-SMMHC FRET	Runt-CBFb FRET	RanGTP-Imp inh	zVAD death inh	TNF death inh	Runt-CBFb TRFRET
Oc1cc(-n2cccn2)c(O)cc1-n1cccn1	-148	100*	53*	8	4	-25	8
CCCc1ccc(C(=O)/C=C/N(C)C)cc1	7	3	-1	-5	0	-1	nt
CCCc1[nH]nc2c1C(c1ccoc1)C(C#N)=C(N)O2 (stereo unspecified)	1	-1	-2	?	nt	-10	nt
O=c1c2ccccc2nc2ccccn12	24	13	4	-1	2	0	nt
CC(=O)NS(=O)(=O)c1ccc(NC(=O)c2ccc3c(c2)C(=O)N(CCC(C)C)C3=O)cc1	3	-3	-6	0	0	1	nt
Cc1ccc(C(=O)/C=C\C(=O)c2ccc(C)cc2)cc1	-2	51*	62*	7	1	-3	-12
CCOC(=O)CN1NC2(CCCC(C)C2)NC1=S (stereo unspecified)	1	32	51*	?	0	1	10
CCCn1c(SCC(=O)NCc2ccco2)nnc1-c1ccncc1	21	3	74*	1	8	-1	-1
NS(=O)(=O)c1ccc(NC(=S)NC2CCCCCC2)cc1	10	-1	-5	4	1	-1	nt
COc1ccc2nc(SCC(=O)NCc3ccc4c(c3)OCO4)[nH]c2c1	6	-2	1	8	2	2	nt
COc1cccc2[nH]c3c(Cl)ncnc3c12	3	2	52*	3	1	-2	28
COc1cc(Cl)c(C)cc1NC(=S)NN	35	30	51*	2	0	0	16
O=C(N/N=C/c1coc2ccccc2c1=O)c1ccc(Cl)cc1	nt	nt	nt	2	nt	nt	nt
CCC(=O)NC(=S)NNC(=O)c1ccccc1[N+](=O)[O-]	18	48	51*	-3	1	2	-20
CC(=O)Nc1ccc(SCCC2CCCCN2C)cc1 (stereo unspecified)	nt	nt	nt	-1	nt	nt	nt
COc1ccc(C=C2C(=O)OC(C)(C)OC2=O)cc1OC	2	-4	1	1	0	4	nt
O=C(Nc1ccccc1)C1=C(c2ccccc2)S(=O)(=O)CCS1(=O)=O	18	44	52*	-1	70	-15	23
S=c1nccc(-c2cccs2)[nH]1	25	50	65*	3	3	0	6
Cc1ccc(C)c(S(=O)(=O)NC(CCC(N)=O)C(=O)O)c1 (stereo unspecified)	2	0	0	7	1	0	nt
CCN1CCc2nc(NC(=O)C(c3ccccc3)c3ccccc3)sc2C1	-3	106*	51*	?	0	3	-8
CCOC(=O)c1cc2c(=O)n3ccccc3nc2n(CC2CCCO2)c1=NC(=O)/C=C/c1ccccc1 (stereo unspecified)	17	86*	81*	-4	0	-3	33
